# In ChEMBL document CHEMBL1649278, “Characterization of a new metallo-beta-lactamase gene, bla(NDM-1), and a novel erythromycin esterase gene carried on a unique genetic structure in Klebsiella pneumoniae sequence type 14 from India” (2009):
# B1: Metallo-beta-lactamase type 2 (Klebsiella pneumoniae), C7C422 (protein)
# chain: MELPNIMHPVAKLSTALAAALMLSGCMPGEIRPTIGQQMETGDQRFGDLVFRQLAPNVWQHTSYLDMPGFGAVASNGLIVRDGGRVLVVDTAWTDDQTAQILNWIKQEINLPVALAVVTHAHQDKMGGMDALHAAGIATYANALSNQLAPQEGMVAAQHSLTFAANGWVEPATAPNFGPLKVFYPGPGHTSDNITVGIDGTDIAFGGCLIKDSKAKSLGNLGDADTEHYAASARAFGAAFPKASMIVMSHSAPDSRAAITHTARMADKLR
# Tests used:
# [1] = system: Escherichia coli; assay: Antibacterial activity against Escherichia coli J53 by Etest method; type: functional
# [2] = system: Escherichia coli; assay: Antibacterial activity against Escherichia coli TOP10 by Etest method; type: functional
# [3] = system: Klebsiella pneumoniae; assay: Antibacterial activity against Klebsiella pneumoniae 05-560 by Etest method; type: functional
# [4] = system: Escherichia coli; assay: Antibacterial activity against Escherichia coli J53 harboring beta-lactamase NDM-1 by Etest method; type: functional
# Procedure, shortened: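 Transconjugant of E. coli J53 recipient, mated with donor on blood agar without selection for 18 h. Selected on MacConkey agar with sodium azide (100 μg/ml) plus ceftazidime (8 μg/ml). Transfer confirmed by indole test and PCR for the MBL gene. Susceptibility read by Etest.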
# [5] = system: Escherichia coli; assay: Antibacterial activity against Escherichia coli NF-NDM-1 by Etest method; type: functional
# [6] = system: Escherichia coli; assay: Antibacterial activity against Escherichia coli TOP10 harboring beta-lactamase NDM-1 by Etest method; type: functional
# Procedure, shortened: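 Fragments from BamHI, EcoRI or HindIII digests of K. pneumoniae 05-506 DNA were cloned into vector pK18 and electroporated into E. coli TOP10. Transformants were selected on LB agar with X-gal (30 μg/ml), ceftazidime (6 μg/ml) and kanamycin (25 μg/ml). Susceptibility read by Etest.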
# [7] = system: Klebsiella pneumoniae; assay: Ratio of Kcat to Km for Klebsiella pneumoniae 05-560 beta-lactamase IMP1
# [8] = system: Klebsiella pneumoniae; assay: Activity of Klebsiella pneumoniae 05-560 beta-lactamase IMP1 by spectrophotometry
# [9] = system: CC1(C)S[C@@H]2[C@H](NC(=O)Cc3ccccc3)C(=O)N2[C@H]1C(=O)O; assay: (§1) Activity of Klebsiella pneumoniae 05-560 beta-lactamase VIM2 by spectrophotometry
# [10] = system: CC(C)(O/N=C(\C(=O)N[C@@H]1C(=O)N2C(C(=O)[O-])=C(C[n+]3ccccc3)CS[C@H]12)c1csc(N)n1)C(=O)O; assay: as §1
# [11] = system: CO/N=C(\C(=O)N[C@@H]1C(=O)N2C(C(=O)O)=C(COC(C)=O)CS[C@H]12)c1csc(N)n1; assay: as §1
# [12] = system: CC(=O)OCC1=C(C(=O)O)N2C(=O)[C@@H](NC(=O)Cc3cccs3)[C@H]2SC1; assay: as §1
# [13] = system: CCN1CCN(C(=O)N[C@@H](C(=O)N[C@@H]2C(=O)N3[C@@H]2SC(C)(C)[C@@H]3C(=O)O)c2ccccc2)C(=O)C1=O; assay: as §1
# [14] = system: CO[C@@]1(NC(=O)Cc2cccs2)C(=O)N2C(C(=O)O)=C(COC(N)=O)CS[C@@H]21; assay: as §1
# [15] = system: CC1(C)S[C@@H]2[C@H](NC(=O)Cc3ccccc3)C(=O)N2[C@H]1C(=O)O; assay: (§2) Ratio of Kcat to Km for Klebsiella pneumoniae 05-560 beta-lactamase VIM2
# [16] = system: CC(C)(O/N=C(\C(=O)N[C@@H]1C(=O)N2C(C(=O)[O-])=C(C[n+]3ccccc3)CS[C@H]12)c1csc(N)n1)C(=O)O; assay: as §2
# [17] = system: CO/N=C(\C(=O)N[C@@H]1C(=O)N2C(C(=O)O)=C(COC(C)=O)CS[C@H]12)c1csc(N)n1; assay: as §2
# [18] = system: CC(=O)OCC1=C(C(=O)O)N2C(=O)[C@@H](NC(=O)Cc3cccs3)[C@H]2SC1; assay: as §2
# [19] = system: CCN1CCN(C(=O)N[C@@H](C(=O)N[C@@H]2C(=O)N3[C@@H]2SC(C)(C)[C@@H]3C(=O)O)c2ccccc2)C(=O)C1=O; assay: as §2
# [20] = substrate: CCN1CCN(C(=O)N[C@@H](C(=O)N[C@@H]2C(=O)N3[C@@H]2SC(C)(C)[C@@H]3C(=O)O)c2ccccc2)C(=O)C1=O; assay: (§3) Activity of Klebsiella pneumoniae 05-560 beta-lactamase NDM-1 by spectrophotometry
# Procedure, shortened: (§4)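 NDM-1 was expressed as a His-trx fusion. The cleared lysate (12,000 rpm, 30 min, 4°C) was bound to Ni-NTA agarose and eluted with 300 mM imidazole. The tag was cut off with TEV protease, and the protein was finished by GS320 gel filtration.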
# [21] = substrate: CO/N=C(\C(=O)N[C@@H]1C(=O)N2C(C(=O)O)=C(COC(C)=O)CS[C@H]12)c1csc(N)n1; assay: as §3; procedure, shortened: as §4
# [22] = substrate: C[C@@H](O)[C@H]1C(=O)N2C(C(=O)O)=C(SCCNC=N)C[C@H]12; assay: as §3; procedure, shortened: as §4
# [23] = substrate: CC1(C)S[C@@H]2[C@H](NC(=O)[C@H](N)c3ccccc3)C(=O)N2[C@H]1C(=O)O; assay: as §3; procedure, shortened: as §4
# [24] = substrate: CC1(C)S[C@@H]2[C@H](NC(=O)Cc3ccccc3)C(=O)N2[C@H]1C(=O)O; assay: as §3; procedure, shortened: as §4
# [25] = substrate: CC(=O)OCC1=C(C(=O)O)N2C(=O)[C@@H](NC(=O)Cc3cccs3)[C@H]2SC1; assay: as §3; procedure, shortened: as §4
# [26] = substrate: CC(C)(O/N=C(\C(=O)N[C@@H]1C(=O)N2C(C(=O)[O-])=C(C[n+]3ccccc3)CS[C@H]12)c1csc(N)n1)C(=O)O; assay: as §3; procedure, shortened: as §4
# [27] = substrate: CO/N=C(\C(=O)N[C@@H]1C(=O)N2C(C(=O)[O-])=C(C[N+]3(C)CCCC3)CS[C@H]12)c1csc(N)n1; assay: as §3; procedure, shortened: as §4
# [28] = substrate: CO[C@@]1(NC(=O)Cc2cccs2)C(=O)N2C(C(=O)O)=C(COC(N)=O)CS[C@@H]21; assay: as §3; procedure, shortened: as §4
# [29] = substrate: CCN1CCN(C(=O)N[C@@H](C(=O)N[C@@H]2C(=O)N3[C@@H]2SC(C)(C)[C@@H]3C(=O)O)c2ccccc2)C(=O)C1=O; assay: (§5) Ratio of Kcat to Km for Klebsiella pneumoniae 05-560 beta-lactamase NDM-1; procedure, shortened: as §4
# [30] = substrate: CO/N=C(\C(=O)N[C@@H]1C(=O)N2C(C(=O)O)=C(COC(C)=O)CS[C@H]12)c1csc(N)n1; assay: as §5; procedure, shortened: as §4
# [31] = substrate: C[C@@H](O)[C@H]1C(=O)N2C(C(=O)O)=C(SCCNC=N)C[C@H]12; assay: as §5; procedure, shortened: as §4
# [32] = substrate: CC1(C)S[C@@H]2[C@H](NC(=O)[C@H](N)c3ccccc3)C(=O)N2[C@H]1C(=O)O; assay: as §5; procedure, shortened: as §4
# [33] = substrate: CC1(C)S[C@@H]2[C@H](NC(=O)Cc3ccccc3)C(=O)N2[C@H]1C(=O)O; assay: as §5; procedure, shortened: as §4
# [34] = substrate: CC(=O)OCC1=C(C(=O)O)N2C(=O)[C@@H](NC(=O)Cc3cccs3)[C@H]2SC1; assay: as §5; procedure, shortened: as §4
# [35] = substrate: CC(C)(O/N=C(\C(=O)N[C@@H]1C(=O)N2C(C(=O)[O-])=C(C[n+]3ccccc3)CS[C@H]12)c1csc(N)n1)C(=O)O; assay: as §5; procedure, shortened: as §4
# [36] = substrate: CO/N=C(\C(=O)N[C@@H]1C(=O)N2C(C(=O)[O-])=C(C[N+]3(C)CCCC3)CS[C@H]12)c1csc(N)n1; assay: as §5; procedure, shortened: as §4
# [37] = substrate: CO[C@@]1(NC(=O)Cc2cccs2)C(=O)N2C(C(=O)O)=C(COC(N)=O)CS[C@@H]21; assay: as §5; procedure, shortened: as §4
molecule,measurement,setting,value
CO/N=C(\C(=O)N[C@@H]1C(=O)N2C(C(=O)O)=C(COC(N)=O)CS[C@H]12)c1ccco1 [CEFUROXIME],MIC,[1],8 µg/mL
same,MIC,[2],8 µg/mL
same,MIC,[3],> 256 µg/mL
same,MIC,[4],> 256 µg/mL
same,MIC,[5],> 256 µg/mL
same,MIC,[6],> 256 µg/mL
CC(=O)OCC1=C(C(=O)O)N2C(=O)[C@@H](NC(=O)Cc3cccs3)[C@H]2SC1 [CEPHALOTHIN],MIC,[1],4 µg/mL
same,kcat/Km,[7],2.4e+06 M⁻¹ s⁻¹
same,MIC,[2],8 µg/mL
same,MIC,[3],> 256 µg/mL
same,Km,[8],21 µM
same,kcat,[8],48 s⁻¹
same,MIC,[4],> 256 µg/mL
same,MIC,[5],> 256 µg/mL
same,MIC,[6],> 256 µg/mL
O=C(O)c1cn(C2CC2)c2cc(N3CCNCC3)c(F)cc2c1=O [CIPROFLOXACIN],MIC,[1],0.032 µg/mL
same,MIC,[3],> 256 µg/mL
same,MIC,[4],0.047 µg/mL
C[C@@H](O)[C@H]1C(=O)N2C(C(=O)O)=C(SCCNC=N)C[C@H]12 [IMIPENEM ANHYDROUS],kcat/Km,[7],1.2e+06 M⁻¹ s⁻¹
same,MIC,[2],0.094 µg/mL
same,MIC,[3],> 256 µg/mL
same,Km,[8],39 µM
same,kcat,[8],46 s⁻¹
same,MIC,[4],16 µg/mL
same,MIC,[5],> 32 µg/mL
same,MIC,[6],12 µg/mL
C[C@@H](O)[C@H]1C(=O)N2C(C(=O)O)=C(S[C@@H]3CN[C@H](C(=O)N(C)C)C3)[C@H](C)[C@H]12 [MEROPENEM],MIC,[1],0.064 µg/mL
same,MIC,[2],0.064 µg/mL
same,MIC,[3],> 256 µg/mL
same,MIC,[4],> 32 µg/mL
same,MIC,[5],> 32 µg/mL
same,MIC,[6],12 µg/mL
CCN1CCN(C(=O)N[C@@H](C(=O)N[C@@H]2C(=O)N3[C@@H]2SC(C)(C)[C@@H]3C(=O)O)c2ccccc2)C(=O)C1=O [PIPERACILLIN],MIC,[1],1 µg/mL
same,MIC,[2],0.5 µg/mL
same,MIC,[3],> 256 µg/mL
same,MIC,[4],> 256 µg/mL
same,MIC,[5],> 256 µg/mL
COLISTIN,MIC,[1],0.25 µg/mL
same,MIC,[2],0.38 µg/mL
same,MIC,[3],0.75 µg/mL
same,MIC,[4],0.25 µg/mL
same,MIC,[5],0.25 µg/mL
same,MIC,[6],0.38 µg/mL
Metallo-beta-lactamase VIM-2 (Klebsiella pneumoniae) (from UniProt Q3Y6Q3),Km,[9],49 µM
same,kcat,[9],56 s⁻¹
same,Km,[10],98 µM
same,kcat,[10],89 s⁻¹
same,Km,[11],32 µM
same,Km,[12],44 µM
same,kcat,[12],57 s⁻¹
same,Km,[13],72 µM
same,kcat,[13],33 s⁻¹
same,Km,[14],24 µM
same,kcat,[14],3 s⁻¹
same,kcat/Km,[15],1.14e+06 M⁻¹ s⁻¹
same,kcat/Km,[16],900000 M⁻¹ s⁻¹
same,kcat/Km,[17],860000 M⁻¹ s⁻¹
same,kcat/Km,[18],1.28e+06 M⁻¹ s⁻¹
same,kcat/Km,[19],450000 M⁻¹ s⁻¹
B1,kcat,[20],14 s⁻¹
same,Km,[21],10 µM
same,kcat,[21],6 s⁻¹
same,Km,[22],94 µM
same,kcat,[22],20 s⁻¹
same,Km,[23],22 µM
same,kcat,[23],15 s⁻¹
same,Km,[24],16 µM
same,kcat,[24],11 s⁻¹
same,Km,[25],10 µM
same,kcat,[25],4 s⁻¹
same,Km,[26],181 µM
same,kcat,[26],5 s⁻¹
same,Km,[27],77 µM
same,kcat,[27],13 s⁻¹
same,kcat,[28],1 s⁻¹
same,kcat/Km,[29],1.17e+06 M⁻¹ s⁻¹
same,kcat/Km,[30],580000 M⁻¹ s⁻¹
same,kcat/Km,[31],210000 M⁻¹ s⁻¹
same,kcat/Km,[32],660000 M⁻¹ s⁻¹
same,kcat/Km,[33],680000 M⁻¹ s⁻¹
same,kcat/Km,[34],400000 M⁻¹ s⁻¹
same,kcat/Km,[35],30000 M⁻¹ s⁻¹
same,kcat/Km,[36],170000 M⁻¹ s⁻¹
same,kcat/Km,[37],20000 M⁻¹ s⁻¹
